From ChEMBL document CHEMBL1131767, “Substituted coumarins as esterase-sensitive prodrug moieties with improved release rates” (Bioorg Med Chem Lett, 1999)

Columns and labels:
[1] = Compound was evaluated for the half life; assay type: ADME
Procedure, shortened: (§1)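 Porcine liver esterase (PLE), about 1 unit/mL, incubated with the model prodrug in 0.05 M phosphate buffer at pH 7.4 and 37 ± 0.5 °C. Amine release was followed by UV. The pseudo-first-order rate constant (kobs, min⁻¹) and the half-life (min) are reported.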

[2] = species: Sus scrofa; assay: Pseudo first order rate constant to release model amine drug after esterase catalyzed hydrolysis at an enzyme concentration of 1 unit/mL; procedure, shortened: as §1

Compound | half-life [1] [min] | K obs x10e2 [2] [min⁻¹]
CCN(CC)C(=O)/C=C\c1c(C)ccc(C)c1OC(C)=O | 11.4 | 6.1
CCN(CC)C(=O)/C=C\c1ccccc1OC(C)=O | 188 | 0.37
CC(=O)Oc1cc(C)cc(C)c1/C=C\C(=O)N(C)Cc1ccccc1 | 6.3 | 11
CC(=O)Oc1c(C)ccc(C)c1/C=C\C(=O)N(C)Cc1ccccc1 | 4.8 | 14.4
CC(=O)Oc1ccccc1/C=C\C(=O)N(C)Cc1ccccc1 | 32.5 | 2.13
CCN(CC)C(=O)/C=C\c1c(C)cc(C)cc1OC(C)=O | 18.8 | 3.7
